Source: ChEMBL document CHEMBL1124747, “Properties of the nucleic acid photoaffinity labeling agent 3-azidoamsacrine” (J Med Chem, 1990)

Key:
[1] = Relative mutation induction for L5178Y cells was evaluated at dose 0.005 mg/mL in dark-I condition (expt-I); format: functional, Mus musculus
How it was run: (§1)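 L5178Y suspension cells (3 × 10^6/mL, 5% CO2, 37 °C, shaking) exposed 20 h without activating enzyme; light arm irradiated 6.5 min (Hg lamp, <340 nm filtered). Cells washed, grown 24 h more and kept at 3 × 10^5/mL. Viability from 200 cells in soft agar; TFT (0.1 mg/mL) resistant colonies from 10^6 cells in triplicate dishes, counted at 10 days.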

[2] = Ability to block cleavage of GG/CC site in HaeIII enzyme with the light activated test compound/DNA ratio 1(no. of sites=22); += light activation
How it was run: (§2)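 pBR322 plasmid mixed with drug at 0.015, 0.12 or 0.48 mM (drug:DNA 1:8, 1:1 or 4:1), equilibrated on ice 30 min in the dark in 5 mM potassium phosphate pH 5.5, then irradiated 1 h with a medium-pressure Hg lamp (<340 nm filtered); dark set kept as control. Digested overnight with 10× excess enzyme plus DTT; fragments resolved on 1.2% agarose in TBE.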

[3] = Ability to block cleavage of […] site in NciI enzyme with the light activated test compound/DNA ratio 1:8(no. of sites=10); += light activation; how it was run: as §2
[4] = Induction frequency for L5178Y cells was evaluated at dose 0.005 mg/mL in light-I condition (expt-I); format: functional, Mus musculus; how it was run: as §1
[5] = Ability to block cleavage of G/ANTC site in Hinf1 enzyme with the light activated test compound/DNA ratio 1:8(no. of sites=10); += light activation; how it was run: as §2
[6] = Ability to block cleavage of TTT/AAA site in DraI enzyme with the light activated test compound/DNA ratio 1(no. of sites=3); += light activation; how it was run: as §2
[7] = Viability of L5178Y cells was evaluated at dose 0.005 mg/mL in dark condition (expt-II); format: functional, Mus musculus
How it was run: (§3)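 L5178Y cells were exposed for 20 h at 3 × 10^6 cells/mL. Light arms then received 6.5 min of Hg-lamp irradiation filtered to remove light below 340 nm. Cells were washed twice in Fischer's medium, grown a further 24 h and held at 3 × 10^5 cells/mL. For viability, 200 cells were plated in soft-agar cloning medium in triplicate dishes, and colonies were counted by an automated counter after 10 days.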

[8] = Ability to block cleavage of AG/CT site in AluI enzyme with the light activated test compound, DNA ratio 1(no. of sites=16); += light activation; how it was run: as §2
[9] = Ability to block cleavage of TTT/AAA site in DraI enzyme with the light activated test compound/DNA ratio 1:8(no. of sites=3); += light activation; how it was run: as §2
[10] = Ability to block cleavage of […] site in NciI enzyme with the light activated test compound/DNA ratio 1(no. of sites=10); += light activation; how it was run: as §2
[11] = Viability of L5178Y cells was evaluated at dose 0.005 mg/mL in dark-I condition (expt-I); format: functional, Mus musculus; how it was run: as §3
[12] = Mutation frequency for L5178Y cells was evaluated at dose 0.005 mg/mL in light-I condition (expt-I); format: functional, Mus musculus; how it was run: as §1
[13] = Ability to block cleavage of G/GNCC site in Restriction endonuclease Sau961 with the light activated test compound/DNA ratio 4(no. of sites=15); += light activation; how it was run: as §2
[14] = Relative toxicity against mammalian L5178Y cells at dose 0.005 mg/mL in light-1 condition (expt-I); format: functional, Mus musculus
How it was run: (§4)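 L5178Y mouse cells in suspension, 3 × 10^6 cells/mL, were exposed for 20 h at 37 °C in a shaker at 150 rpm under 5% CO2, without an activating enzyme. Light arms were irradiated for 6.5 min with a medium-pressure Hg lamp filtered to remove light below 340 nm; dark arms were not. Toxicity was taken as the Coulter-counted density of treated cells versus solvent control.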

[15] = Ability to block cleavage of G/GNCC site in Restriction endonuclease Sau961 with the light activated test compound/DNA ratio 1:8(no. of sites=15); += light activation; how it was run: as §2
[16] = Ability to block cleavage of GG/CC site in HaeIII enzyme with the light activated test compound/DNA ratio 4(no. of sites=22); += light activation; how it was run: as §2
[17] = Mean value of mutation induction for L5178Y cells was evaluated at dose 0.005 mg/mL in light condition (expt-II); format: functional, Mus musculus; how it was run: as §1
[18] = Relative toxicity against mammalian L5178Y cells at dose 0.005 mg/mL in light condition (expt-II); format: functional, Mus musculus; how it was run: as §4
[19] = Mean value of mutation induction for L5178Y cells was evaluated at dose 0.005 mg/mL in dark condition (expt-II); format: functional, Mus musculus
How it was run: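 L5178Y cells in suspension culture, gassed with 5% CO2 in air, shaken at 150 rpm, 37 °C. Cells at 3 × 10^6/mL were dosed for 20 h, unirradiated and without activating enzyme, then washed twice in Fop and grown 24 h more. TFT-resistant mutants came from 10^6 cells plated in three dishes of cloning medium with 0.1 mg/mL TFT, colonies counted at 10 days; frequency expressed ×10^6.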

[20] = Ability to block cleavage of C/CGG site in HpaII enzyme with the light activated test compound/DNA ratio 1(no. of sites=26); += light activation; how it was run: as §2
[21] = Induction frequency for L5178Y cells was evaluated at dose 0.005 mg/mL in dark condition (expt-II); format: functional, Mus musculus; how it was run: as §1
[22] = Relative toxicity against mammalian L5178Y cells at dose 0.008 mg/mL in light-2 condition (expt-I); format: functional, Mus musculus; how it was run: as §4
[23] = Relative mutation induction for L5178Y cells was evaluated at dose 0.005 mg/mL in dark condition (expt-II); format: functional, Mus musculus; how it was run: as §1
[24] = Mean value of mutation induction for L5178Y cells was evaluated at dose 0.008 mg/mL in dark-II condition (expt-I); format: functional, Mus musculus; how it was run: as §1
[25] = Mean value of mutation induction for L5178Y cells was evaluated at dose 0.005 mg/mL in dark-I condition (expt-I); format: functional, Mus musculus; how it was run: as §1
[26] = Half-life was evaluated in water in the absence of light; format: ADME
[27] = Viability of L5178Y cells was evaluated at dose 0.005 mg/mL in light condition (expt-II); format: functional, Mus musculus; how it was run: as §3
[28] = Ability to block cleavage of G/ANTC site in Hinf1 enzyme with the light activated test compound/DNA ratio 4(no. of sites=10); += light activation; how it was run: as §2
[29] = Ability to block cleavage of […] site in NciI enzyme with the light activated test compound/DNA ratio 4(no. of sites=10); += light activation; how it was run: as §2
[30] = Viability of L5178Y cells was evaluated at dose 0.005 mg/mL in light-I condition (expt-I); format: functional, Mus musculus; how it was run: as §3

Blockage activity [2]: Light activation
Blockage activity [3]: Light activation
Blockage activity [5]: Light activation
Blockage activity [6]: Light activation
Blockage activity [8]: Light activation
Blockage activity [9]: Light activation
Blockage activity [10]: Light activation
Blockage activity [13]: Light activation
Blockage activity [15]: Light activation
Blockage activity [16]: Light activation
Blockage activity [20]: Light activation
half-life [26]: > 14 days
Blockage activity [28]: Light activation
Blockage activity [29]: Light activation
Structure (SMILES): COc1cc(NS(C)(=O)=O)ccc1Nc1c2ccccc2nc2cc(N=[N+]=[N-])ccc12.Cl
Relative activity [1]: 53
Induced frequency [4]: 280
Viability [7]: 37.7
Viability [11]: 66.7
Mutation frequency [12]: 434 10e6 F
Relative toxicity [14]: 69
Mean value [17]: 114.3
Relative toxicity [18]: 65
Mean value [19]: 95
Induced frequency [21]: 366
Relative toxicity [22]: 55
Relative activity [23]: 124
Mean value [24]: 63
Mean value [25]: 99.7
Viability [27]: 35.7
Viability [30]: 57
